Consider 6 compounds from ChEMBL document CHEMBL1152424, “Syntheses and biological evaluations of carbosilane dendrimers uniformly functionalized with sialyl alpha(2-->3) lactose moieties as inhibitors for human influenza viruses” (Bioorg Med Chem, 2009).

The test system of one assay is H3N2 subtype. The experiment in a line: Antiviral activity against human influenza virus A/Aichi/2/1968(H3N2) infected in chicken erythrocyte assessed as inhibition of hemagglutination after 1 hr. In kind it is functional, organism-based. The procedure, abridged:
(§1)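 Twofold serial dilutions of inhibitor in PBS pH 6.5 with 0.01% gelatin, mixed with virus (2^2 HA units) for 1 h at 4 °C. Then 0.5% (v/v) chicken erythrocytes added, 1 h at 4 °C. Titer is the maximum dilution giving complete inhibition of hemagglutination. Concentrations are expressed per sialyl lactose unit. Virus was egg-grown and purified.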

Assay [1] deals with Influenza A virus. The experiment in a line: Antiviral activity against human influenza virus A/PR/8/38(H1N1) infected in chicken erythrocyte assessed as inhibition of hemagglutination after 1 hr. In kind it is functional, organism-based. The note with it: A/Puerto Rico/8/1934(H1N1). In a few lines: as §1
Assay [2] has as its system Influenza A virus. Description: Antiviral activity against human influenza virus A/PR/8/38(H1N1) infected in guinea pig erythrocyte assessed as inhibition of hemolysis. The class given is functional, organism-based. The note with it: A/Puerto Rico/8/1934(H1N1). The procedure, abridged: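 Virus (2^8 HAU) preincubated 1 h at 4 °C with inhibitor in PBS. Then 2.5% (v/v) guinea pig erythrocytes added, 30 min at 4 °C. Cells pelleted, resuspended in 20 mM acetate-buffered saline pH 5.0, 30 min at 37 °C. Hemoglobin released read at A550 against 0.1% Triton X-100 as 100% hemolysis. IC50 expressed per sialyl lactose unit.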

Assay [3] deals with Influenza A virus. The experiment in a line: Antiviral activity against human influenza virus A/PR/8/38(H1N1) infected in MDCK cells assessed as neutralization of viral infection after 20 hrs by colorimetric assay. The class given is functional, organism-based. Conditions: A/Puerto Rico/8/1934(H1N1).
The test system of assay [4] is Influenza A virus. The experiment in a line: Antiviral activity against human influenza virus A/Memphis/1/71(H3N2) infected in chicken erythrocyte assessed as inhibition of hemagglutination after 1 hr. In kind it is functional, organism-based, Influenza A virus (A/Memphis/1/1971(H3N2)). In a few lines:
as §1

Turning to `N[C@H]1[C@H]([C@H](O)[C@H](O)CO)O[C@@](O[C@H]2[C@@H](O)[C@@H](CO)O[C@@H](O[C@H]3[C@H](O)[C@@H](O)[C@H](OCCCCCSCCCCCC(=O)NCCC[Si](CCCNC(=O)CCCCCSCCCCCO[C@@H]4O[C@H](CO)[C@@H](O[C@@H]5O[C@H](CO)[C@H](O)[C@H](O[C@]6(C(=O)O)C[C@H](O)[C@@H](N)[C@H]([C@H](O)[C@H](O)CO)O6)[C@H]5O)[C@H](O)[C@H]4O)(CCCNC(=O)CCCCCSCCCCCO[C@@H]4O[C@H](CO)[C@@H](O[C@@H]5O[C@H](CO)[C@H](O)[C@H](O[C@]6(C(=O)O)C[C@H](O)[C@@H](N)[C@H]([C@H](O)[C@H](O)CO)O6)[C@H]5O)[C@H](O)[C@H]4O)CCCNC(=O)CCCCCSCCCCCO[C@@H]4O[C@H](CO)[C@@H](O[C@@H]5O[C@H](CO)[C@H](O)[C@H](O[C@]6(C(=O)O)C[C@H](O)[C@@H](N)[C@H]([C@H](O)[C@H](O)CO)O6)[C@H]5O)[C@H](O)[C@H]4O)O[C@@H]3CO)[C@@H]2O)(C(=O)O)C[C@@H]1O`, the IC50 came out at 4 µM in the assay on H3N2 subtype; 16 µM in the assay with Influenza A virus [1]; 62.5 µM in the assay with Influenza A virus [2]; 16 µM in the assay on Influenza A virus [3]; 250 µM in the assay with Influenza A virus [4].

For the compound `N[C@H]1[C@H]([C@H](O)[C@H](O)CO)O[C@@](O[C@H]2[C@@H](O)[C@@H](CO)O[C@@H](O[C@H]3[C@H](O)[C@@H](O)[C@H](OCCCCCSCCC[Si](CCCSCCCCCO[C@@H]4O[C@H](CO)[C@@H](O[C@@H]5O[C@H](CO)[C@H](O)[C@H](O[C@]6(C(=O)O)C[C@H](O)[C@@H](N)[C@H]([C@H](O)[C@H](O)CO)O6)[C@H]5O)[C@H](O)[C@H]4O)(CCCSCCCCCO[C@@H]4O[C@H](CO)[C@@H](O[C@@H]5O[C@H](CO)[C@H](O)[C@H](O[C@]6(C(=O)O)C[C@H](O)[C@@H](N)[C@H]([C@H](O)[C@H](O)CO)O6)[C@H]5O)[C@H](O)[C@H]4O)CCCSCCCCCO[C@@H]4O[C@H](CO)[C@@H](O[C@@H]5O[C@H](CO)[C@H](O)[C@H](O[C@]6(C(=O)O)C[C@H](O)[C@@H](N)[C@H]([C@H](O)[C@H](O)CO)O6)[C@H]5O)[C@H](O)[C@H]4O)O[C@@H]3CO)[C@@H]2O)(C(=O)O)C[C@@H]1O`, the IC50 with H3N2 subtype was found to be 32 µM; with Influenza A virus [1] it was 64 µM; in the assay with Influenza A virus [2], 125 µM; in the assay on Influenza A virus [3], 32 µM; in the assay on Influenza A virus [4] it was 250 µM.

As for `C[Si](C)(CCC[Si](CCCSCCCCCO[C@@H]1O[C@H](CO)[C@@H](O[C@@H]2O[C@H](CO)[C@H](O)[C@H](O[C@]3(C(=O)O)C[C@H](O)[C@@H](N)[C@H]([C@H](O)[C@H](O)CO)O3)[C@H]2O)[C@H](O)[C@H]1O)(CCCSCCCCCO[C@@H]1O[C@H](CO)[C@@H](O[C@@H]2O[C@H](CO)[C@H](O)[C@H](O[C@]3(C(=O)O)C[C@H](O)[C@@H](N)[C@H]([C@H](O)[C@H](O)CO)O3)[C@H]2O)[C@H](O)[C@H]1O)CCCSCCCCCO[C@@H]1O[C@H](CO)[C@@H](O[C@@H]2O[C@H](CO)[C@H](O)[C@H](O[C@]3(C(=O)O)C[C@H](O)[C@@H](N)[C@H]([C@H](O)[C@H](O)CO)O3)[C@H]2O)[C@H](O)[C@H]1O)CCC[Si](CCCSCCCCCO[C@@H]1O[C@H](CO)[C@@H](O[C@@H]2O[C@H](CO)[C@H](O)[C@H](O[C@]3(C(=O)O)C[C@H](O)[C@@H](N)[C@H]([C@H](O)[C@H](O)CO)O3)[C@H]2O)[C@H](O)[C@H]1O)(CCCSCCCCCO[C@@H]1O[C@H](CO)[C@@H](O[C@@H]2O[C@H](CO)[C@H](O)[C@H](O[C@]3(C(=O)O)C[C@H](O)[C@@H](N)[C@H]([C@H](O)[C@H](O)CO)O3)[C@H]2O)[C@H](O)[C@H]1O)CCCSCCCCCO[C@@H]1O[C@H](CO)[C@@H](O[C@@H]2O[C@H](CO)[C@H](O)[C@H](O[C@]3(C(=O)O)C[C@H](O)[C@@H](N)[C@H]([C@H](O)[C@H](O)CO)O3)[C@H]2O)[C@H](O)[C@H]1O`, the IC50 came to 32 µM in the assay on H3N2 subtype; 32 µM in the assay on Influenza A virus [1]; 32 µM in the assay with Influenza A virus [2]; 7.8 µM with Influenza A virus [3]; 250 µM in the assay on Influenza A virus [4].

Regarding `N[C@H]1[C@H]([C@H](O)[C@H](O)CO)O[C@@](O[C@H]2[C@@H](O)[C@@H](CO)O[C@@H](O[C@H]3[C@H](O)[C@@H](O)[C@H](OCCCCCSCCCCCC(=O)NCCC[Si](CCCNC(=O)CCCCCSCCCCCO[C@@H]4O[C@H](CO)[C@@H](O[C@@H]5O[C@H](CO)[C@H](O)[C@H](O[C@]6(C(=O)O)C[C@H](O)[C@@H](N)[C@H]([C@H](O)[C@H](O)CO)O6)[C@H]5O)[C@H](O)[C@H]4O)(CCCNC(=O)CCCCCSCCCCCO[C@@H]4O[C@H](CO)[C@@H](O[C@@H]5O[C@H](CO)[C@H](O)[C@H](O[C@]6(C(=O)O)C[C@H](O)[C@@H](N)[C@H]([C@H](O)[C@H](O)CO)O6)[C@H]5O)[C@H](O)[C@H]4O)c4ccccc4)O[C@@H]3CO)[C@@H]2O)(C(=O)O)C[C@@H]1O`, the IC50 in the assay on H3N2 subtype was determined as 8 µM; in the assay with Influenza A virus [1], 16 µM; with Influenza A virus [2], 62.5 µM; with Influenza A virus [3], 25 µM; with Influenza A virus [4], 250 µM.

For the compound `C[Si](C)(CCC[Si](CCCNC(=O)CCCCCSCCCCCO[C@@H]1O[C@H](CO)[C@@H](O[C@@H]2O[C@H](CO)[C@H](O)[C@H](O[C@]3(C(=O)O)C[C@H](O)[C@@H](N)[C@H]([C@H](O)[C@H](O)CO)O3)[C@H]2O)[C@H](O)[C@H]1O)(CCCNC(=O)CCCCCSCCCCCO[C@@H]1O[C@H](CO)[C@@H](O[C@@H]2O[C@H](CO)[C@H](O)[C@H](O[C@]3(C(=O)O)C[C@H](O)[C@@H](N)[C@H]([C@H](O)[C@H](O)CO)O3)[C@H]2O)[C@H](O)[C@H]1O)CCCNC(=O)CCCCCSCCCCCO[C@@H]1O[C@H](CO)[C@@H](O[C@@H]2O[C@H](CO)[C@H](O)[C@H](O[C@]3(C(=O)O)C[C@H](O)[C@@H](N)[C@H]([C@H](O)[C@H](O)CO)O3)[C@H]2O)[C@H](O)[C@H]1O)CCC[Si](CCCNC(=O)CCCCCSCCCCCO[C@@H]1O[C@H](CO)[C@@H](O[C@@H]2O[C@H](CO)[C@H](O)[C@H](O[C@]3(C(=O)O)C[C@H](O)[C@@H](N)[C@H]([C@H](O)[C@H](O)CO)O3)[C@H]2O)[C@H](O)[C@H]1O)(CCCNC(=O)CCCCCSCCCCCO[C@@H]1O[C@H](CO)[C@@H](O[C@@H]2O[C@H](CO)[C@H](O)[C@H](O[C@]3(C(=O)O)C[C@H](O)[C@@H](N)[C@H]([C@H](O)[C@H](O)CO)O3)[C@H]2O)[C@H](O)[C@H]1O)CCCNC(=O)CCCCCSCCCCCO[C@@H]1O[C@H](CO)[C@@H](O[C@@H]2O[C@H](CO)[C@H](O)[C@H](O[C@]3(C(=O)O)C[C@H](O)[C@@H](N)[C@H]([C@H](O)[C@H](O)CO)O3)[C@H]2O)[C@H](O)[C@H]1O`, the IC50 in the assay on H3N2 subtype worked out at 4 µM; in the assay with Influenza A virus [1] it was 8 µM; in the assay on Influenza A virus [2], 32 µM; with Influenza A virus [3] it was 5.6 µM; in the assay with Influenza A virus [4] it was 250 µM.

Regarding `N[C@H]1[C@H]([C@H](O)[C@H](O)CO)O[C@@](O[C@H]2[C@@H](O)[C@@H](CO)O[C@@H](O[C@H]3[C@H](O)[C@@H](O)[C@H](OCCCCCSCCC[Si](CCCSCCCCCO[C@@H]4O[C@H](CO)[C@@H](O[C@@H]5O[C@H](CO)[C@H](O)[C@H](O[C@]6(C(=O)O)C[C@H](O)[C@@H](N)[C@H]([C@H](O)[C@H](O)CO)O6)[C@H]5O)[C@H](O)[C@H]4O)(CCCSCCCCCO[C@@H]4O[C@H](CO)[C@@H](O[C@@H]5O[C@H](CO)[C@H](O)[C@H](O[C@]6(C(=O)O)C[C@H](O)[C@@H](N)[C@H]([C@H](O)[C@H](O)CO)O6)[C@H]5O)[C@H](O)[C@H]4O)c4ccccc4)O[C@@H]3CO)[C@@H]2O)(C(=O)O)C[C@@H]1O`, the IC50 with H3N2 subtype is 125 µM; in the assay with Influenza A virus [1], 64 µM; with Influenza A virus [2] it was 250 µM; with Influenza A virus [3], 64 µM; in the assay with Influenza A virus [4], 250 µM.
